From PubChem
pPAFAH inh: inhibitors of human plasma PAF acetylhydrolase (pPAFAH); 330,000 tested, 1.5% active; recombinant pPAFAH, FP-rhodamine probe fluorescence polarization; Q13093; inhibition, % at 3.39 µM; AID 463082;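 active = inhibition above the mean inhibition across the screen plus 3 SD, cut at about 25% in these data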;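 also: inhibitors block binding of the rhodamine activity-based probe so polarization drops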
PAFAH1B3 inh: blocks human PAF acetylhydrolase 1B catalytic subunit 3 | 340,000 tested, 0.28% active | recombinant PAFAH1B3, FP-rhodamine probe, fluorescence polarization | AID 492972 | Q15102 | inhibition, % at 3.39 µM;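 active = inhibition above the screen-wide average of all tested compounds plus 3 SD, cut at about 25% in these data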
Target sequence (Q15102 whole entry, looked up): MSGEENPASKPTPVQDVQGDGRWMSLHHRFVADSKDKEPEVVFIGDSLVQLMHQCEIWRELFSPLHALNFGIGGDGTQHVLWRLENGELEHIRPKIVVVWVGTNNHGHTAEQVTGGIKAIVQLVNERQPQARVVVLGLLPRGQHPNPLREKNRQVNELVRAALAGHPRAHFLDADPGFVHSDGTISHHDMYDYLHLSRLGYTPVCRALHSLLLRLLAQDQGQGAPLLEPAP
ASAP1 inh: blocks human ASAP1-stimulated Arf1 GTP hydrolysis; GDP FP detection; 360,000 tested, 0.19% active; AID 624377; inhibition, % at 16.5 µM; Q9ULH1; in the data active = inhibition above about 25%
PAFAH1B2 inh: blocks human PAF acetylhydrolase 1b catalytic subunit 2; P68402; recombinant PAFAH1B2, FP-rhodamine activity probe, fluorescence polarization; inhibition, % at 3.39 µM; 340,000 tested, 1.2% active;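 active = inhibition above the mean of all tested compounds plus 3 SD, cut at about 24% in these data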
Target sequence (P68402 whole entry, looked up): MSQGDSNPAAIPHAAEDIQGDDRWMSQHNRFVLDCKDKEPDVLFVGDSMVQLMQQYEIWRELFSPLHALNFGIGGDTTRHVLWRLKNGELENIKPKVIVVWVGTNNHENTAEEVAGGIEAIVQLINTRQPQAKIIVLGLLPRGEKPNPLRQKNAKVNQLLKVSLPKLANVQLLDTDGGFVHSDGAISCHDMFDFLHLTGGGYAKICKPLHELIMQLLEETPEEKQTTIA
PAFAH2 FP inh: PAFAH2 (human) inhibition | Q99487 | recombinant PAFAH2, FP-rhodamine activity probe, fluorescence polarization | inhibition, % at 3.39 µM | 340,000 tested, 0.99% active | AID 492956;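 active = inhibition above the mean over all tested compounds plus 3 SD, cut at about 30% in these data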;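 also: inhibitors block probe labeling of enzyme so polarization drops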
ARFGAP1 inh: inhibits rat ARF GTPase activating protein 1; AID 651572; Arfgap1-stimulated ARF1 GTP hydrolysis, GDP FP detection; 360,000 tested, 0.26% active; Q62848; inhibition, % at 16.5 µM;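 active = inhibition above a per-plate limit, mean inhibition of low control wells plus 3 SD, cut at about 25% in these data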
Target sequence (Q62848 1-136 limits assumed): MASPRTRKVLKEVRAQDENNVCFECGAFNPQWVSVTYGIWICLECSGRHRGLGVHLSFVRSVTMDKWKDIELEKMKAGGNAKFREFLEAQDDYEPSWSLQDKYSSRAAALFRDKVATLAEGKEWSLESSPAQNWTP
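Repeats: one replicate per compound; assay system: rat Arfgap1 catalytic domain, aa 1-136; times: enzyme reaction 120 min at 25 °C after 20 min preincubation; detection: FP of antibody-bound GDP Alexa 633 tracer, ex 620/em 688 nm; benchmarks: high control wells lacking Arfgap1, low control full reaction with DMSO; reagent: human ARF1(Δ1-17)-GTP substrate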
Numbers stand for hits. A selection: hits, their analogues and other compounds. The true share with any hit is near 2.8%.

O=C(Nc1cccc(C(=O)N2CCOCC2)c1)C1CCCCC1 was read as ASAP1 inh inactive and ARFGAP1 inh inactive.
For Cc1nnc(SCC(=O)Nc2ccc(C(N)=O)cc2)n1-c1ccccc1 the results were pPAFAH inh inactive, PAFAH1B3 inh inactive, ASAP1 inh inactive, PAFAH1B2 inh inactive, PAFAH2 FP inh inactive and ARFGAP1 inh inactive.
O=C(COC(=O)C1CC1)Nc1ccc(Cl)cc1Cl was read as pPAFAH inh inactive, PAFAH1B3 inh inactive, ASAP1 inh inactive, PAFAH1B2 inh inactive, PAFAH2 FP inh 64 and ARFGAP1 inh inactive.
For CCn1c(COC(=O)CNC(=O)c2ccccc2)nc2cc(S(=O)(=O)N(C)C)ccc21 the results were pPAFAH inh inactive, PAFAH1B3 inh inactive, ASAP1 inh inactive, PAFAH1B2 inh inactive, PAFAH2 FP inh inactive and ARFGAP1 inh inactive.
`CC(NC(=O)COC(=O)C1CC2CCCC(C1)C2=O)c1ccccc1` (stereo unspecified) gave pPAFAH inh inactive, PAFAH1B3 inh inactive, ASAP1 inh inactive, PAFAH1B2 inh inactive, PAFAH2 FP inh inactive and ARFGAP1 inh inactive.
For Oc1ccccc1C1NN=C(c2ccccc2)S1 (stereo unspecified) the results were pPAFAH inh inactive, PAFAH1B3 inh inactive, ASAP1 inh inactive, PAFAH1B2 inh inactive, PAFAH2 FP inh 49 and ARFGAP1 inh inactive.
For CCNC(=O)C1(C)CCCN(CC(=O)c2ccccc2OC)C1 (stereo unspecified) the results were ASAP1 inh inactive and ARFGAP1 inh inactive.
For COc1cccc(/C=N/NC(=O)c2ccc(COc3ccc(Cl)cc3Cl)o2)c1 the results were pPAFAH inh inactive, PAFAH1B3 inh inactive, ASAP1 inh inactive, PAFAH1B2 inh inactive, PAFAH2 FP inh inactive and ARFGAP1 inh inactive.
Screening COc1ccc(NS(=O)(=O)c2cccc(-c3nnc(-c4ccccc4)o3)c2)cc1 returned pPAFAH inh 30, PAFAH1B3 inh inactive, ASAP1 inh inactive, PAFAH1B2 inh inactive, PAFAH2 FP inh inactive and ARFGAP1 inh inactive.
For c1ccc(C2[C@H]3CN(CC4CCCCC4)[C@H](c4ccccc4)C34CC2(c2ccccc2)C4)cc1 (stereo partly specified) the results were pPAFAH inh inactive, PAFAH1B3 inh inactive, ASAP1 inh inactive, PAFAH1B2 inh inactive, PAFAH2 FP inh inactive and ARFGAP1 inh inactive.
O=C(C1CCCCC1)N1CCN(S(=O)(=O)c2ccc(Cl)cc2)CC1 was read as pPAFAH inh inactive, PAFAH1B3 inh inactive, ASAP1 inh inactive, PAFAH1B2 inh 27, PAFAH2 FP inh inactive and ARFGAP1 inh inactive.
Screening C=CCn1c(-c2cccn(Cc3ccc(Cl)cc3Cl)c2=O)n[nH]c1=S returned pPAFAH inh inactive, PAFAH1B3 inh inactive, ASAP1 inh inactive, PAFAH1B2 inh 29, PAFAH2 FP inh inactive and ARFGAP1 inh inactive.
For CCS(=O)(=O)N1Cc2ccccc2CC1C(=O)Nc1nnc(SCc2ccc(F)cc2)s1 (stereo unspecified) the results were pPAFAH inh 25.2, PAFAH1B3 inh inactive, ASAP1 inh inactive, PAFAH1B2 inh inactive, PAFAH2 FP inh inactive and ARFGAP1 inh inactive.
For CCN(CC)S(=O)(=O)c1ccc(/C=C/C(=O)NC2CCCCC2)cc1 the results were pPAFAH inh inactive, PAFAH1B3 inh inactive, ASAP1 inh inactive, PAFAH1B2 inh inactive, PAFAH2 FP inh inactive and ARFGAP1 inh inactive.
Screening O=c1[nH]c(C2CCN(S(=O)(=O)c3ccccc3F)CC2)nc2c1nnn2Cc1ccc(OC(F)(F)F)cc1 returned pPAFAH inh inactive, PAFAH1B3 inh inactive, ASAP1 inh inactive, PAFAH1B2 inh 26, PAFAH2 FP inh inactive and ARFGAP1 inh inactive.
For S=C(NCCc1ccc(Cl)cc1)NC1CCCCC1 the results were pPAFAH inh inactive, PAFAH1B3 inh inactive, ASAP1 inh inactive, PAFAH1B2 inh 34, PAFAH2 FP inh inactive and ARFGAP1 inh inactive.
`NS(=O)(=O)c1ccc(N/N=C/c2ccccc2C(=O)O)c([N+](=O)[O-])c1` gave pPAFAH inh inactive, PAFAH1B3 inh inactive, ASAP1 inh inactive, PAFAH1B2 inh inactive, PAFAH2 FP inh inactive and ARFGAP1 inh inactive.
For O=C(COC(=O)C1CC1)Nc1ccc(Oc2ccccc2)cc1 the results were pPAFAH inh 27, PAFAH1B3 inh inactive, ASAP1 inh inactive, PAFAH1B2 inh inactive, PAFAH2 FP inh 91 and ARFGAP1 inh inactive.
CCCCC1=CC2=CC(=O)C(C)(OC(=O)CCC(=O)OC)C(=O)C2=CO1 (stereo unspecified) was read as pPAFAH inh 39.
For O=C(NCc1ccc(Cl)cc1)c1cccc(NC2=NC3CS(=O)(=O)CC3S2)c1 (stereo unspecified) the results were pPAFAH inh inactive, PAFAH1B3 inh inactive, ASAP1 inh inactive, PAFAH1B2 inh inactive, PAFAH2 FP inh inactive and ARFGAP1 inh inactive.
For COc1cccc(N=C2NC(=O)/C(=C/c3cc([N+](=O)[O-])ccc3O)S2)c1 the results were pPAFAH inh inactive, PAFAH1B3 inh 39.0, ASAP1 inh inactive, PAFAH1B2 inh 27.3, PAFAH2 FP inh 39.7 and ARFGAP1 inh inactive.
`O=C1CC(c2ccccc2Oc2cccc(Cl)c2)C(n2cncn2)C(=O)C1C1NCCc2ccccc21` (stereo unspecified) gave pPAFAH inh inactive, PAFAH1B3 inh inactive, ASAP1 inh inactive, PAFAH1B2 inh inactive, PAFAH2 FP inh inactive and ARFGAP1 inh inactive.
`CN(CCOc1ccc(Cl)cc1)C(=O)c1cc(-c2ccco2)nc2ccccc12` gave pPAFAH inh 26, PAFAH1B3 inh inactive, ASAP1 inh inactive, PAFAH1B2 inh inactive, PAFAH2 FP inh inactive and ARFGAP1 inh inactive.
Clc1ccc(SCCCCn2ccnc2)cc1 was read as pPAFAH inh inactive, PAFAH1B3 inh inactive, ASAP1 inh inactive, PAFAH1B2 inh 71.1, PAFAH2 FP inh inactive and ARFGAP1 inh inactive.
For O=[N+]([O-])c1ccccc1/C=C/C=N/n1c(-c2ccc(Cl)cc2)n[nH]c1=S the results were pPAFAH inh 27, PAFAH1B3 inh inactive, ASAP1 inh inactive, PAFAH1B2 inh inactive, PAFAH2 FP inh inactive and ARFGAP1 inh inactive.
Screening CC(C)(C)c1ccc(C(=O)NN2C(=O)CSC2=S)cc1 returned pPAFAH inh inactive, PAFAH1B3 inh inactive, ASAP1 inh inactive, PAFAH1B2 inh 25, PAFAH2 FP inh inactive and ARFGAP1 inh inactive.
`CC1(C(=O)NCc2ccc(F)cc2)Oc2ccccc2NC1=O` (stereo unspecified) gave pPAFAH inh inactive, PAFAH1B3 inh inactive, ASAP1 inh inactive, PAFAH1B2 inh 30, PAFAH2 FP inh inactive and ARFGAP1 inh inactive.
`COc1ccc(OC)c(Nc2ccc(Nc3cc(OC)ccc3OC)nn2)c1` gave pPAFAH inh 30.4, PAFAH1B3 inh inactive, ASAP1 inh inactive, PAFAH1B2 inh inactive, PAFAH2 FP inh inactive and ARFGAP1 inh inactive.
Screening O=S(=O)(c1ccc(Cl)cc1)N1CCCC(C(F)(F)F)C1 (stereo unspecified) returned pPAFAH inh inactive, PAFAH1B3 inh inactive, ASAP1 inh inactive, PAFAH1B2 inh 30, PAFAH2 FP inh inactive and ARFGAP1 inh inactive.
`COc1cccc(CNC(=O)COC(=O)C23CC4CC(CC(Cl)(C4)C2)C3)c1` gave pPAFAH inh inactive, PAFAH1B3 inh inactive, ASAP1 inh inactive, PAFAH1B2 inh 28, PAFAH2 FP inh inactive and ARFGAP1 inh inactive.
